From ChEMBL document CHEMBL3871278, “Isolation of Coralmycins A and B, Potent Anti-Gram Negative Compounds from the Myxobacteria Corallococcus coralloides M23” (J Nat Prod, 2016) come the findings set out here.

For data set [1], the system named is Staphylococcus aureus. Put plainly: Antibacterial activity against methicillin-resistant Staphylococcus aureus CCARM 3506 after 24 hrs by broth microdilution method. Format: functional. Particulars: CCARM 3506, 24 h. The procedure, abridged: (§1)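 Strains grown to mid-log phase in Mueller-Hinton broth, diluted 1000-fold; 10^5 cells/mL in Mueller-Hinton broth exposed to serial 2-fold dilutions of compound from DMSO stocks (final DMSO ≤0.05%; 0.05% DMSO vehicle control; ciprofloxacin comparator). Incubated 24 h at 37 °C; growth read by absorbance at 650 nm. MIC = lowest concentration completely inhibiting growth, in triplicate.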
For orientation: Dilution methods test growth across graded concentrations, often in twofold steps.

For a further data set, the system named is Pseudomonas aeruginosa. Put plainly: Antibacterial activity against Pseudomonas aeruginosa KCTC 2004 after 24 hrs by broth microdilution method. The class given is functional. Particulars: KCTC 2004, 24 h. The essentials: (§2)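 Broth microdilution with triplicate serial 2-fold dilutions; inoculum 10^5 cells/mL at 0.2 mL/well. Strains were grown to mid-log phase and diluted 1000-fold. Media: Mueller-Hinton broth for most strains, nutrient broth for A. baumannii, Todd-Hewitt for S. pneumoniae. DMSO was at most 0.05% final. After 24 h at 37 °C, MIC = lowest concentration completely inhibiting growth, read by A650.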

A further data set relates to Streptococcus pneumoniae. Description: Antibacterial activity against Streptococcus pneumoniae KCTC 5412 after 24 hrs by broth microdilution method. The class given is functional. Particulars: KCTC 5412, 24 h. The procedure, abridged: as §2
The next data set has as its system Acinetobacter baumannii. Description: Antibacterial activity against Acinetobacter baumannii KCTC 2508 after 24 hrs by broth microdilution method. Format: functional. Conditions: KCTC 2508, 24 h. The essentials:
as §2

A further data set concerns Klebsiella pneumoniae. Put plainly: Antibacterial activity against Klebsiella pneumoniae KCTC 22057 after 24 hrs by broth microdilution method. Particulars: KCTC 22057, 24 h. The class given is functional. The procedure, abridged: as §2
The test system of data set [2] is Staphylococcus aureus. Description: Antibacterial activity against Staphylococcus aureus RN4220 after 24 hrs by broth microdilution method. The class given is functional. Particulars: RN4220, 24 h. The essentials: as §2
Data set [3] has as its system Staphylococcus aureus. Put plainly: Antibacterial activity against quinolone-resistant Staphylococcus aureus CCARM 3519 after 24 hrs by broth microdilution method. The class given is functional. Particulars: CCARM 3519, 24 h. The essentials:
as §1

Data set [4] concerns Escherichia coli. Put plainly: Antibacterial activity against Escherichia coli CCARM 1356 after 24 hrs by broth microdilution method. Format: functional. Particulars: CCARM 1356, 24 h. The procedure, abridged: as §2
In data set [5] the test system is Staphylococcus aureus. Description: Antibacterial activity against methicillin-resistant Staphylococcus aureus CCARM 3167 after 24 hrs by broth microdilution method. Format: functional. Particulars: CCARM 3167, 24 h. The essentials: as §1
In data set [6] the test system is Escherichia coli. Put plainly: Antibacterial activity against Escherichia coli KCTC 1682 after 24 hrs by broth microdilution method. Format: functional. Particulars: KCTC 1682, 24 h. The essentials: as §2
In another data set the test system is Enterococcus faecalis. Description: Antibacterial activity against Enterococcus faecalis KCTC 5191 after 24 hrs by broth microdilution method. Conditions: KCTC 5191, 24 h. Format: functional. The essentials: as §2
Data set [7] concerns Staphylococcus aureus. Put plainly: Antibacterial activity against quinolone-resistant Staphylococcus aureus CCARM 3505 after 24 hrs by broth microdilution method. Format: functional. Particulars: CCARM 3505, 24 h. The essentials:
as §1

A short description of data set [8]: Cytotoxicity against human MCF10A cells assessed as cell growth inhibition at 50 ug/ml after 48 hrs by SRB assay. Format: toxicity, cell-based. Conditions: mcf-10a. The procedure, abridged:
(§3)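 Single-concentration test at 50 μg/mL for 48 h. HepG2, MRC-9 or MCF10A cells (under passage 20) were grown in RPMI 1640 with 10% newborn calf serum and seeded at 1 × 10^4 cells/well one day before treatment. Growth inhibition was read by sulforhodamine B assay.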
(In general: The SRB assay estimates cell density from bound dye.)

Data set [9] in a line: Cytotoxicity against human MRC9 cells assessed as cell growth inhibition at 50 ug/ml after 48 hrs by SRB assay. Format: toxicity, cell-based. Conditions: mrc9, 48 h. The essentials: as §3
Data set [10] in a line: Cytotoxicity against human HepG2 cells assessed as cell growth inhibition at 50 ug/ml after 48 hrs by SRB assay. The class given is toxicity, cell-based. Particulars: hepg2, 48 h. The procedure, abridged:
as §3

Data set [11] in a line: Cytotoxicity against human MRC9 cells assessed as cell growth inhibition after 48 hrs by SRB assay. Format: toxicity, cell-based. The procedure, abridged:
(§4)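 HepG2, MRC-9 or MCF10A cells (under passage 20) were grown in RPMI 1640 with 10% newborn calf serum and seeded at 1 × 10^4 cells/well one day before treatment. Compounds were applied at various concentrations for 48 h. Viability was measured by sulforhodamine B staining, and GI50 was calculated from the dose-response.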

Data set [12] is described as follows: Cytotoxicity against human MCF10A cells assessed as cell growth inhibition after 48 hrs by SRB assay. Format: toxicity, cell-based, MCF-10A. The essentials:
as §4

Data set [13] in a line: Cytotoxicity against human HepG2 cells assessed as cell growth inhibition after 48 hrs by SRB assay. The class given is toxicity, cell-based. The procedure, abridged: as §4

Structures are written as SMILES. ≈ marks a conversion by molar mass, not a printed value. Structures can show the parent of a compound that is named as a salt.

`CO[C@@H](C(N)=O)[C@H](NC(=O)c1ccc(NC(=O)c2ccc([N+](=O)[O-])cc2)cc1)C(=O)Nc1ccc(C(=O)Nc2ccc(C(=O)Nc3ccc(C(=O)O)c(O)c3OC(C)C)c(O)c2OC(C)C)cc1`: the MIC turned out to be 0.015 µg/mL (≈ 0.016 µM) with Staphylococcus aureus [1]; 4 µg/mL (≈ 4.27 µM) against Pseudomonas aeruginosa; 0.25 µg/mL (≈ 0.267 µM) against Streptococcus pneumoniae; 0.125 µg/mL (≈ 0.134 µM) in the data set with Acinetobacter baumannii; 2 µg/mL (≈ 2.14 µM) with Klebsiella pneumoniae; 0.015 µg/mL (≈ 0.016 µM) in the data set on Staphylococcus aureus [2]. For the same compound, the MIC against Staphylococcus aureus [3] came to 0.25 µg/mL (≈ 0.267 µM); in the data set with Escherichia coli [4], 0.125 µg/mL (≈ 0.134 µM); in the data set with Staphylococcus aureus [5] it was 0.015 µg/mL (≈ 0.016 µM); against Escherichia coli [6], 0.125 µg/mL (≈ 0.134 µM); in the data set on Enterococcus faecalis, 0.03 µg/mL (≈ 0.0321 µM); against Staphylococcus aureus [7], 0.125 µg/mL (≈ 0.134 µM).

As for `CO[C@@H](C(N)=O)[C@H](NC(=O)c1ccc(NC(=O)c2ccc([N+](=O)[O-])cc2)cc1)C(=O)Nc1ccc(C(=O)Nc2ccc(C(=O)Nc3ccc(C(=O)O)cc3OC(C)C)c(O)c2OC(C)C)cc1`, the Activity entry in [8], in [9] and in data set [10] was “Non-Toxic” each time. Besides, the minimal inhibitory concentration (MIC) came out at 0.125 µg/mL (≈ 0.136 µM) in the data set with Staphylococcus aureus [1]; 8 µg/mL (≈ 8.7 µM) with Pseudomonas aeruginosa; 2 µg/mL (≈ 2.17 µM) in the data set on Streptococcus pneumoniae; 0.25 µg/mL (≈ 0.272 µM) with Acinetobacter baumannii; 8 µg/mL (≈ 8.7 µM) in the data set on Klebsiella pneumoniae; 0.063 µg/mL (≈ 0.0685 µM) against Staphylococcus aureus [2]. Moreover, the MIC is 2 µg/mL (≈ 2.17 µM) with Staphylococcus aureus [3]; 1 µg/mL (≈ 1.09 µM) in the data set with Escherichia coli [4]; 0.125 µg/mL (≈ 0.136 µM) against Staphylococcus aureus [5]; 0.5 µg/mL (≈ 0.544 µM) in the data set on Escherichia coli [6]; 0.125 µg/mL (≈ 0.136 µM) in the data set with Enterococcus faecalis; 1 µg/mL (≈ 1.09 µM) against Staphylococcus aureus [7].

For `CO[C@H](C(=O)O)[C@H](NC(=O)c1ccc(NC(=O)c2ccc([N+](=O)[O-])cc2)cc1)C(=O)Nc1ccc(C(=O)Nc2ccc(C(=O)Nc3ccc(C(=O)O)cc3OC(C)C)c(O)c2OC(C)C)cc1`, the MIC with Staphylococcus aureus [1] was 1 µg/mL (≈ 1.09 µM); in the data set with Pseudomonas aeruginosa, greater than 16 µg/mL; against Streptococcus pneumoniae, greater than 16 µg/mL; against Acinetobacter baumannii it was 4 µg/mL (≈ 4.34 µM); against Klebsiella pneumoniae it was greater than 16 µg/mL; against Staphylococcus aureus [2] it was 2 µg/mL (≈ 2.17 µM). The MIC against Escherichia coli [4] came out at 16 µg/mL (≈ 17.4 µM); against Staphylococcus aureus [5], 1 µg/mL (≈ 1.09 µM); with Escherichia coli [6], 4 µg/mL (≈ 4.34 µM); in the data set with Enterococcus faecalis, 4 µg/mL (≈ 4.34 µM).

With `O=C(O)c1cn(C2CC2)c2cc(N3CCNCC3)c(F)cc2c1=O` [CIPROFLOXACIN], the MIC turned out to be 0.06 µg/mL (≈ 0.181 µM) in the data set with Pseudomonas aeruginosa; 0.125 µg/mL (≈ 0.377 µM) in the data set with Acinetobacter baumannii; 0.006 µg/mL (≈ 0.0181 µM) against Klebsiella pneumoniae; 128 µg/mL (≈ 386 µM) with Staphylococcus aureus [3]; 64 µg/mL (≈ 193 µM) against Escherichia coli [4]; 2 µg/mL (≈ 6.04 µM) in the data set with Staphylococcus aureus [5]. In addition, the minimum inhibitory concentration (MIC) in the data set on Enterococcus faecalis was 0.5 µg/mL (≈ 1.51 µM); against Staphylococcus aureus [7], 128 µg/mL (≈ 386 µM).

In the case of `COc1cccc2c1C(=O)c1c(O)c3c(c(O)c1C2=O)C[C@@](O)(C(=O)CO)C[C@@H]3O[C@H]1C[C@H](N)[C@H](O)[C@H](C)O1` [DOXORUBICIN HYDROCHLORIDE], the GI50 at 48 h in [11], in data set [12] and in data set [13] was 0.04 to 0.08 µg/mL throughout.

One may read the MIC as the least concentration at which growth counts as inhibited. Low readings indicate a more susceptible organism, high ones a less susceptible organism. One may read the GI50 as the concentration that inhibits growth by half.
